From ChEMBL document CHEMBL4325827, “Bifidenone: Structure-Activity Relationship and Advanced Preclinical Candidate” (J Med Chem, 2018)
Active and inactive are the calls of the source. The rule behind the calls is not given here.

How the values were obtained:
EKVX = test: Antiproliferative activity against taxane-resistant human EKVX cells after 72 hrs by CellTiter 96 aqueous nonradioactive cell proliferation assay; type: functional, cell-based
Tubulin (Sus scrofa) = Tubulin (Sus scrofa) (UniProt P02554+P02550); test: Inhibition of pig tubulin polymerization at 10 uM measured at 1 min intervals for 60 mins; type: protein assay
Chain of Tubulin (Sus scrofa) (P02550 whole entry, looked up): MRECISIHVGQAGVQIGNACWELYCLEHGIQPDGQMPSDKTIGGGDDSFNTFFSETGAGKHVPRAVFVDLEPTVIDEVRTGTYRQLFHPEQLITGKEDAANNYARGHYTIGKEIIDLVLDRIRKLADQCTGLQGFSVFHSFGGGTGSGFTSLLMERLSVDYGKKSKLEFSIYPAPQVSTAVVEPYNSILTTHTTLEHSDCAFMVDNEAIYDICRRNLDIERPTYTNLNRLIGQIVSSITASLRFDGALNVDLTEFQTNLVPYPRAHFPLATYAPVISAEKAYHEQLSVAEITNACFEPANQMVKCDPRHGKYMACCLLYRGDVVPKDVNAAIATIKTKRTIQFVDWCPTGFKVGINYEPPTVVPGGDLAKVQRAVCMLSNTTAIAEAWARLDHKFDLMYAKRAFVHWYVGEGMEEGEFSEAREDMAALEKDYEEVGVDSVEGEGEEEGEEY
Chain of Tubulin (Sus scrofa) (P02554 whole entry, looked up): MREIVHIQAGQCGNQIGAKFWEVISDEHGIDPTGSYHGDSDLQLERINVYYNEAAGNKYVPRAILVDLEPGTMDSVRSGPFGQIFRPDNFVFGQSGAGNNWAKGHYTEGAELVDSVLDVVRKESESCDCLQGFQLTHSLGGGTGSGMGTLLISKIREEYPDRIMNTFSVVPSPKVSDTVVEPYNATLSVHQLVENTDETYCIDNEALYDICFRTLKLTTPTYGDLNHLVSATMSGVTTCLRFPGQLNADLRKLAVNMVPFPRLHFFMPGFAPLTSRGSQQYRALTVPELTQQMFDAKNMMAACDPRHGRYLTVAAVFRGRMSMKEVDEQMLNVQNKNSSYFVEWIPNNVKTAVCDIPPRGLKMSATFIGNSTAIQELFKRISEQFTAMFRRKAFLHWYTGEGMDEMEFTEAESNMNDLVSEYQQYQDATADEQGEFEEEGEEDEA
In short: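 Polymerization assay using porcine tubulin.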

NCI-H460 = test: Antitumor activity against human NCI-H460 cells xenografted in Crl:NU(NCr)-Foxn1 nu mouse assessed as tumor growth inhibition at 60 mg/kg, ip qd administered for 3 consecutive days followed by 2 days of rest for 3 cycles relative to control; type: functional; details: 48 h, read-out: TGI
In short: (§1)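 Female athymic nude mice bearing subcutaneous xenografts, started from cultured cells (NCI-H460, Calu-6, NCI-H69, LOX-IMVI) or from serially passaged tumour fragments (NCI-H522). Mice were grouped into vehicle and treatment arms at tumour volumes of about 75-200 mm3. Dosing was ip at 5-10 mL/kg in 22% ethanol, 38% PEG400, 40% 20 mM Na citrate pH 5.0. Caliper volumes were taken as (length × width2)/2. Treated and control delta weights were median tumour weight minus staging-day median.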

[1] = Toxicity in Crl:NU(NCr)-Foxn1 nu mouse xenografted with human NCI-H460 cells assessed as mortality at 40 mg/kg, ip qd administered for 3 consecutive days followed by 2 days of rest for 3 cycles; type: organism-based; details: in vivo, 48 h
In short: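 Female athymic nude mice bearing subcutaneous xenografts started from cultured human tumor cells. Mice were split into vehicle and treatment groups once tumors reached about 75-200 mm3. Dosing was ip at 5-10 mL/kg in 22% ethanol, 38% PEG400, 40% 20 mM Na citrate pH 5.0. Deaths per group were recorded alongside maximum mean bodyweight loss.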

ACHN = test: Potency index, ratio of paclitaxel IC50 to compound IC50 for taxane-resistant human ACHN cells after 72 hrs by CellTiter 96 aqueous nonradioactive cell proliferation assay; type: functional
[2] = Toxicity in Crl:NU(NCr)-Foxn1 nu mouse xenografted with human […] cells assessed as maximum body weight loss at 60 mg/kg, ip qd administered for 3 consecutive days followed by 2 days of rest for 3 cycles measured after 3 days post dose relative to control; type: organism-based; details: in vivo, 72 h; in short: as §1
NCI-H69 = test: Antitumor activity against human NCI-H69 cells xenografted in Crl:NU(NCr)-Foxn1 nu mouse assessed as tumor growth inhibition at 60 mg/kg, ip dosed on day 1 followed by 4 days rest and subsequently dosed at 60 mg/kg, ip qd administered for 3 consecutive days followed by 2 days of rest for 2 cycles relative to control; type: functional; details: read-out: TGI; in short: as §1
OVCAR-4 = test: Potency index, ratio of paclitaxel IC50 to compound IC50 for taxane-resistant human OVCAR4 cells after 72 hrs by CellTiter 96 aqueous nonradioactive cell proliferation assay; type: functional
NCI/ADR-RES [3] = test: Antiproliferative activity against taxane-resistant human NCI/ADR-RES cells after 72 hrs by CellTiter 96 aqueous nonradioactive cell proliferation assay; type: functional, cell-based
In short: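 Antiproliferation in cultured tumour cells, at least 3 replicate wells per concentration per experiment. NCI-H460 came from ATCC. M14, NCI/ADR-RES, OVCAR-4, HCT-15, ACHN and SF-295 came from the National Cancer Institute. IC50 reported from single experiments where no SD is given.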

NCI/ADR-RES [4] = test: Potency index, ratio of paclitaxel IC50 to compound IC50 for taxane-resistant human NCI/ADR-RES cells after 72 hrs by CellTiter 96 aqueous nonradioactive cell proliferation assay; type: functional

Structure (SMILES): C=CC[C@H]1C[C@]2([C@H](C)Cc3cc(O)c(OC)cc3F)OCOC2=CC1=O
- IC50 (EKVX): 7 nM
- inhibition (Tubulin (Sus scrofa)): Active
- inhibition in vivo at 60 mg/kg (NCI-H460): 67%
- Activity [1]: Toxic
- Ratio IC50 (ACHN): 7
- Activity [2]: 9%
- inhibition in vivo at 60 mg/kg (NCI-H69): 77%
- Ratio IC50 (OVCAR-4): >75
- IC50 (NCI/ADR-RES [3]): 9 nM
- Ratio IC50 (NCI/ADR-RES [4]): >1000
